Data on 15 compounds can be found in ChEMBL document CHEMBL4673378, “Investigating the effects of the core nitrogen atom configuration on the thermodynamic solubility of 6,5-bicyclic heterocycles” (Bioorg Med Chem Lett, 2021).

Values after ≈ are worked out from the molar mass of the structure shown.

Type in all cases: physicochemical
A short description of series [1]: Melting point of the compound using crystalline form of sample.
A short description of series [2]: Ionization constant, pKa of the compound.
Series [3] in a line: Lipophilicity, log D of the compound at pH 7.4 by chromatographic reverse phase method. Particulars: reverse phase chromatography.
A short description of series [4]: Thermodynamic solubility of compound in SLF at pH 6.9 using crystalline form of sample. Particulars: read-out: Therm_solubility. The gist of the method:
(§1)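 Thermodynamic solubility was measured from solid in Simulated Lung Fluid, buffered at pH 6.9 and containing 0.75 mM lecithin plus bovine serum albumin, reported in μg/mL. Runs were at least duplicate unless otherwise footnoted. Amorphous or crystalline material was used, as the line states.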

Series [5] in a line: Kinetic solubility of the compound at pH 7.4 using crystalline form of sample. Particulars: read-out: Kinetic_solubility. The gist of the method: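 Solubility at pH 7.4 measured from a 10 mM DMSO stock (stock concentration) of crystalline material, reported in μg/mL. Runs were at least duplicate unless otherwise footnoted.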
Series [6] in a line: Thermodynamic solubility of compound in FaSSIF at pH 6.5 using crystalline form of sample. Particulars: read-out: Therm_solubility. A digest of the protocol:
(§2)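 Thermodynamic solubility in Fasted State Simulated Intestinal Fluid, buffered at pH 6.5 and containing 0.75 mM lecithin, reported in μg/mL. Runs were at least duplicate unless otherwise footnoted. Solid form was amorphous or crystalline, as the line states.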

Series [7] in a line: Melting point of the compound using amorphous form of sample.
The nature of series [8]: Thermodynamic solubility of compound in SLF at pH 6.9 using amorphous form of sample. As to conditions: read-out: Therm_solubility. The gist of the method: as §1
Series [9] in a line: Thermodynamic solubility of compound in FaSSIF at pH 6.5 using amorphous form of sample. Particulars: read-out: Therm_solubility. A digest of the protocol:
as §2

Regarding `COc1ccc(-c2c(C)nc3c(NCc4cccnc4)cc(C)cn23)cc1OC`, in [1], the Tm is 85 °C. The pKa (usually the pH at which an ionisable group is half protonated) in [2] was determined as 6.5. In addition, the chromatographic logD – broadly, lipophilicity estimated from chromatographic retention – in [3] stood at 4.9. The solubility thermodynamic was 33 µg/mL (≈ 84.9 µM) in [4] and 109 µg/mL (≈ 281 µM) in series [6]. Also, the solubility kinetic in series [5] came out at 86 µg/mL (≈ 221 µM).

As for `COc1ccc(-c2c(C)nn3c(NCc4cccnc4)nc(C)cc23)cc1OC`, in series [1], the Tm was determined as 101 °C. The pKa in series [2] came to 2.8. For the same compound, the chromatographic logD in series [3] was determined as 5.5. Besides, the solubility thermodynamic in series [4] is 6 µg/mL (≈ 15.4 µM); in [6] it was 31 µg/mL (≈ 79.6 µM). Moreover, the solubility kinetic in series [5] worked out at 35 µg/mL (≈ 89.9 µM).

On to `COc1ccc(-c2c(C)nn3c(NCC4CCOCC4)cc(C)nc23)cc1OC`, for which, in series [1], the Tm came to 157 °C. Besides, the pKa in series [2] worked out at 5.7. The compound also returned a chromatographic logD in series [3] of 5.2. For the same compound, the solubility thermodynamic in series [4] was found to be 18 µg/mL (≈ 45.4 µM); in series [6], 25 µg/mL (≈ 63.1 µM). Also, the solubility kinetic in [5] was greater than 180 µg/mL.

Turning to `COc1ccc(-c2c(C)nc3c(NCC4CCOCC4)nc(C)cn23)cc1OC`, the Tm in [7] is 93 °C. The values for the solubility thermodynamic in series [8] and in [9] were 10 µg/mL (≈ 25.2 µM) and 7 µg/mL (≈ 17.7 µM), respectively. For the same compound, in [2], the pKa stood at 5.6. For the same compound, in series [3], the chromatographic logD was determined as 5.2. The solubility kinetic in series [5] was determined as 99 µg/mL (≈ 250 µM).

On to `COc1ccc(-c2c(C)nn3c(NCc4ccc(N(C)C)cc4)cc(C)nc23)cc1OC`, for which the Tm in series [1] amounted to 238 °C. Also, the pKa in series [2] is 5.4. The compound also displayed a chromatographic logD in [3] of 3.7. Besides, the solubility thermodynamic turned out to be 1 µg/mL (≈ 2.32 µM) in [4] and 15 µg/mL (≈ 34.8 µM) in series [6]. Moreover, the solubility kinetic in series [5] worked out at 79 µg/mL (≈ 183 µM).

Consider `COc1ccc(-c2c(C)nn3c(NCc4ccc(C(N)=O)cc4)nc(C)cc23)cc1OC`, for which the Tm in [1] was found to be 194 °C. In series [2], this compound had a pKa of 3.8. In addition, the chromatographic logD in [3] was determined as 4.8. The solubility thermodynamic in [4] was less than 6 µg/mL; in [6] it was 5 µg/mL (≈ 11.6 µM). For the same compound, the solubility kinetic in series [5] was found to be 19 µg/mL (≈ 44 µM).

As for `COc1ccc(-c2c(C)nc3c(NCc4ccc(C(N)=O)cc4)nc(C)cn23)cc1OC`, the Tm in [7] turned out to be 191 °C. The solubility thermodynamic in [8] was 9 µg/mL (≈ 20.9 µM); in series [9], 32 µg/mL (≈ 74.2 µM). In series [2], this compound yielded a pKa of 5. Moreover, the chromatographic logD in [3] came out at 3.9. Besides, the solubility kinetic in [5] amounted to 53 µg/mL (≈ 123 µM).

`COc1ccc(-c2c(C)nc3c(NCc4ccc(C(N)=O)cc4)cc(C)cn23)cc1OC`: the Tm in series [1] was 203 °C. Besides, in series [2], the pKa was 6.6. In addition, the chromatographic logD in series [3] was found to be 4.3. The values for the solubility thermodynamic in series [4] and in series [6] were 2 µg/mL (≈ 4.65 µM) and 6 µg/mL (≈ 13.9 µM), respectively. In addition, the solubility kinetic in [5] was found to be 29 µg/mL (≈ 67.4 µM).

`COc1ccc(-c2c(C)nc3c(NCC4CCOCC4)cc(C)cn23)cc1OC`: the Tm in series [1] came out at 90 °C. The same compound came in with a pKa in [2] of 6.7. In addition, the chromatographic logD in series [3] was found to be 6. Further, the values for the solubility thermodynamic in series [4] and in series [6] were 29 µg/mL (≈ 73.3 µM) and 233 µg/mL (≈ 589 µM), respectively. Moreover, the solubility kinetic in series [5] came to 64 µg/mL (≈ 162 µM).

Regarding `COc1ccc(-c2c(C)nn3c(NCc4cccnc4)cc(C)nc23)cc1OC`, in series [1], the Tm came to 149 °C. The compound also returned a pKa in series [2] of 5.4. The same compound yielded a chromatographic logD in series [3] of 4.3. For the same compound, the results for the solubility thermodynamic in series [4] and in series [6] were 39 µg/mL (≈ 100 µM) and 141 µg/mL (≈ 362 µM), respectively. Moreover, the solubility kinetic in series [5] was greater than 107 µg/mL.

Turning to `COc1ccc(-c2c(C)nn3c(NCc4ccc(N(C)C)cc4)nc(C)nc23)cc1OC`, the Tm in series [1] came to 167 °C. The pKa in series [2] was 2.9. In addition, the chromatographic logD in [3] was 3.9. In addition, the solubility thermodynamic in series [4] was 10 µg/mL (≈ 23.1 µM); in series [6], 32 µg/mL (≈ 74 µM). Besides, the solubility kinetic in [5] stood at 19 µg/mL (≈ 43.9 µM).

In the case of `COc1ccc(-c2c(C)nc3c(NCc4cccnc4)nc(C)cn23)cc1OC`, in series [7], the Tm is 128 °C. The results for the solubility thermodynamic in [8] and in [9] were 58 µg/mL (≈ 149 µM) and 335 µg/mL (≈ 860 µM), respectively. In [2], this compound displayed a pKa of 5.3. For the same compound, the chromatographic logD in series [3] worked out at 4.5. For the same compound, in [5], the solubility kinetic came to 67 µg/mL (≈ 172 µM).

As to `COc1ccc(-c2c(C)nn3c(NCc4cccnc4)nc(C)nc23)cc1OC`, in [1], the Tm came out at 149 °C. Besides, in series [2], the pKa was determined as 2.5. The same compound registered a chromatographic logD in [3] of 4.5. Moreover, the solubility thermodynamic in series [4] and in series [6] was 36 µg/mL (≈ 92.2 µM) in each case. The solubility kinetic in [5] was greater than 150 µg/mL.

Turning to `COc1ccc(-c2c(C)nn3c(NCC4CCOCC4)nc(C)nc23)cc1OC`, the Tm in series [1] is 143 °C. The pKa in series [2] was found to be 3.1. The same compound had a chromatographic logD in series [3] of 5.1. The figures for the solubility thermodynamic in series [4] and in series [6] were 18 µg/mL (≈ 45.3 µM) and 29 µg/mL (≈ 73 µM), respectively. In addition, the solubility kinetic in series [5] is greater than 165 µg/mL.

Consider `COc1ccc(-c2c(C)nn3c(NCC4CCOCC4)nc(C)cc23)cc1OC`, for which, in series [1], the Tm stood at 104 °C. The pKa in series [2] turned out to be 4.4. For the same compound, the chromatographic logD in [3] was found to be 6.4. Further, the figures for the solubility thermodynamic in [4] and in series [6] were 3 µg/mL (≈ 7.57 µM) and 13 µg/mL (≈ 32.8 µM), respectively. Moreover, the solubility kinetic in [5] was found to be 44 µg/mL (≈ 111 µM).
